Results as given in ChEMBL document CHEMBL2331484, “Synthesis and biological evaluation of scopoletin derivatives” (Bioorg Med Chem, 2013).
Calls of active or inactive are those of the source. The calls are words filed in the database; no cut-off is given here.

Experiments:
[1] = Inhibition of VEGF receptor signaling in HUVEC assessed a inhibition of VEGF-induced ERK1/2 phosphorylation pretreated at 10 to 50 umol/L for 30 mins before VEGF addition by Western blot analysis; type: cell-based; conditions: Homo sapiens
Gallus gallus [2] = organism: Gallus gallus; test: Antiangiogenic activity in chicken embryo chorioallantoic membrane model assessed as inhibition of new blood vessel formation at 10 nmol/egg after 48 hrs by microscopy; type: functional, tissue-based
How it was run: (§1)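 Fertilized chicken eggs incubated seven days at 37.5 °C, ~55% humidity, and the air sac membrane was detached. Sterile 5 × 5 mm filter paper soaked with DMSO or compound (5 and 10 nmol/egg) was air-dried and placed on the CAM. Eggs were sealed and reincubated. Fat emulsion (20%) was injected into the CAM and vessels photographed. Three independent experiments.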

MKN-45 = test: Cytotoxicity against human MKN45 cells after 24 hrs by MTT assay; type: functional, cell-based; conditions: MKN-45, 24 h
HUVEC [3] = test: Antiproliferative activity against HUVEC assessed as growth inhibition rate at 10 uM after 24 hrs by MTT assay; type: functional; conditions: Homo sapiens, read-out: GI
How it was run: (§2)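 HUVECs (passages 3–5, primary cord isolates) seeded at 1 × 10⁴ cells/well. Medium replaced with M199 containing 1% FBS plus compound. Viability read by MTT after 24 h. Percent inhibition was calculated from A570 minus A630 of treated versus control wells, and IC50 determined. Triplicate experiments, means ± SEM.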

A-431 = test: Cytotoxicity against human A431 cells after 24 hrs by MTT assay; type: functional, cell-based; conditions: A-431, 24 h
HUVEC [4] = test: Antiproliferative activity against HUVEC assessed as growth inhibition rate at 100 uM after 24 hrs by MTT assay; type: functional; conditions: Homo sapiens, read-out: GI; how it was run: as §2
PANC-1 [5] = test: Inhibition of MMP-2 protein expression in human PANC1 cells at 10 to 50 umol/L after 24 hrs by SDS-PAGE analysis; type: functional, cell-based
How it was run: (§3)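 Gelatin zymography of culture medium from equal numbers of PANC-1 cells exposed to compound for 24 h. Samples run non-reduced and unboiled on 10% polyacrylamide with 1 mg/mL gelatin. Gel washed in 2.5% Triton X-100 buffer, digested 14 h at 37 °C in Tris–HCl/CaCl2/ZnCl2 buffer pH 7.6, then Coomassie-stained. Clear bands imaged.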

HUVEC [6] = test: Effect on total akt level in VEGF-stimulated HUVEC pretreated at 10 to 50 umol/L for 30 mins before VEGF addition by Western blot analysis; type: functional, cell-based; conditions: Homo sapiens
PBMC = test: Cytotoxicity against human PBMC after 24 hrs by MTT assay; type: cell-based
PANC-1 [7] = test: Inhibition of MMP-9 protein expression in human PANC1 cells at 10 to 50 umol/L after 24 hrs by SDS-PAGE analysis; type: functional, cell-based; how it was run: as §3
HCT-116 = test: Cytotoxicity against human HCT116 cells after 24 hrs by MTT assay; type: functional, cell-based; conditions: HCT-116, 24 h
HuT78 = test: Cytotoxicity against human HUT78 cells after 24 hrs by MTT assay; type: functional, cell-based; conditions: HuT78, 24 h
HL-60 = test: Cytotoxicity against human HL60 cells after 24 hrs by MTT assay; type: functional, cell-based; conditions: HL-60, 24 h
PANC-1 [8] = test: Cytotoxicity against human PANC1 cells after 24 hrs by MTT assay; type: functional, cell-based; conditions: PANC-1, 24 h
[9] = Cytotoxicity against human SHG44 cells after 24 hrs by MTT assay; type: functional, cell-based; conditions: SHG-44, 24 h
HUVEC [10] = test: Effect on total p38 MAPK level in VEGF-stimulated HUVEC pretreated at 10 to 50 umol/L for 30 mins before VEGF addition by Western blot analysis; type: functional, cell-based; conditions: Homo sapiens
HUVEC [11] = test: Antiangiogenic activity against HUVEC assessed as inhibition of VEGF-induced migration at 25 umol/L after 20 hrs by microscopy; conditions: Homo sapiens
A549 = test: Cytotoxicity against human A549 cells after 24 hrs by MTT assay; type: functional, cell-based; conditions: A549, 24 h
MDA-MB-231 = test: Cytotoxicity against human MDA-MB-231 cells after 24 hrs by MTT assay; type: functional, cell-based; conditions: MDA-MB-231, 24 h
MDA-MB-435 = test: Cytotoxicity against human MDA-MB-435 cells after 24 hrs by MTT assay; type: functional, cell-based; conditions: MDA-MB-435, 24 h
HUVEC [12] = test: Effect on total ERK1/2 level in VEGF-stimulated HUVEC pretreated at 10 to 50 umol/L for 30 mins before VEGF addition by Western blot analysis; type: functional, cell-based; conditions: Homo sapiens
HUVEC [13] = test: Antiangiogenic activity against HUVEC assessed as inhibition of VEGF-induced tube formation at 25 umol/L after 5 hrs by microscopy; type: functional, cell-based; conditions: Homo sapiens
How it was run: (§4)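 Matrigel-coated wells gelled 37 °C 30 min. DMSO or compound (final 25 µmol/L) added for 30 min before plating. After 5 h, enclosed complete tubes counted in five random fields by microscopy. Triplicate experiments, means ± SEM.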

[14] = Inhibition of VEGF receptor signaling in HUVEC assessed a inhibition of VEGF-induced Akt phosphorylation pretreated at 10 to 50 umol/L for 30 mins before VEGF addition by Western blot analysis; type: cell-based; conditions: Homo sapiens
Gallus gallus [15] = organism: Gallus gallus; test: Antiangiogenic activity in chicken embryo chorioallantoic membrane model assessed as inhibition of new blood vessel formation at 5 nmol/egg after 48 hrs by microscopy; type: functional, tissue-based; how it was run: as §1
K562 = test: Cytotoxicity against human K562 cells after 24 hrs by MTT assay; type: functional, cell-based; conditions: K562, 24 h
[16] = Inhibition of VEGF receptor signaling in VEGF-stimulated HUVEC assessed a effect on src phosphorylation pretreated at 10 to 50 umol/L for 30 mins before VEGF addition by Western blot analysis; type: cell-based; conditions: Homo sapiens
HUVEC [17] = test: Antiangiogenic activity against HUVEC assessed as inhibition of VEGF-induced branching and network formation at 25 umol/L after 5 hrs by microscopy; type: functional, cell-based; conditions: Homo sapiens; how it was run: as §4
HUVEC [18] = test: Antiangiogenic activity against HUVEC assessed as inhibition of VEGF-induced cell migration at 25 umol/L after 20 hrs by Boyden chamber assay; type: functional, cell-based; conditions: Homo sapiens
How it was run: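 Boyden chamber, 8.0 µm membrane. HUVECs at 80% confluence serum-starved 12 h in basal medium and suspended at 1 × 10⁶ cells/mL. Pre-treated 30 min at room temperature with DMSO or compound (final 25 µmol/L). After 20 h cells fixed, stained, and counted in five random fields. Triplicate experiments.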

HUVEC [19] = test: Effect on total src level in VEGF-stimulated HUVEC pretreated at 10 to 50 umol/L for 30 mins before VEGF addition by Western blot analysis; type: functional, cell-based; conditions: Homo sapiens
[20] = target: MAP kinase p38 (Homo sapiens) (UniProt O15264+Q15759+Q16539+P53778); test: Inhibition of VEGF receptor signaling in VEGF-stimulated HUVEC assessed a effect on p38 MAPK phosphorylation pretreated at 10 to 50 umol/L for 30 mins before VEGF addition by Western blot analysis; type: protein assay
BXPC-3 = test: Cytotoxicity against human BxPC3 cells after 24 hrs by MTT assay; type: functional, cell-based; conditions: BXPC-3, 24 h
HepG2 = test: Cytotoxicity against human HepG2 cells after 24 hrs by MTT assay; type: functional, cell-based; conditions: HepG2, 24 h
HUVEC [21] = test: Antiproliferative activity against HUVEC assessed as growth inhibition rate after 24 hrs by MTT assay; type: functional, cell-based; conditions: Homo sapiens; how it was run: as §2

## COc1cc2ccc(=O)oc2cc1OCC(=O)c1ccc(Cl)cc1
[1]
  inhibition: inactive
Gallus gallus [2]
  inhibition: Active
MKN-45
  IC50: 99.2 µM
HUVEC [3]
  inhibition of growth at 10 µM: 62.6%
A-431
  IC50: > 100 µM
HUVEC [4]
  inhibition of growth at 100 µM: 83.8%
PANC-1 [5]
  inhibition: Active
HUVEC [6]
  Activity: inactive
PBMC
  IC50: > 100 µM
PANC-1 [7]
  inhibition: Active
HCT-116
  IC50: 59.5 µM
HuT78
  IC50: 62.1 µM
HL-60
  IC50: 65.7 µM
PANC-1 [8]
  IC50: 19.8 µM
[9]
  IC50: > 100 µM
HUVEC [10]
  Activity: inactive
HUVEC [11]
  inhibition: Active
A549
  IC50: > 100 µM
MDA-MB-231
  IC50: > 100 µM
MDA-MB-435
  IC50: 92.4 µM
HUVEC [12]
  Activity: inactive
HUVEC [13]
  inhibition: Active
[14]
  inhibition: Active
Gallus gallus [15]
  inhibition: Active
K562
  IC50: 52.5 µM
[16]
  inhibition: inactive
HUVEC [17]
  inhibition: Active
HUVEC [18]
  inhibition: Active
HUVEC [19]
  Activity: inactive
[20]
  inhibition: inactive
BXPC-3
  IC50: > 100 µM
HepG2
  IC50: 56.3 µM
HUVEC [21]
  IC50: 10 µM

## COc1cc2ccc(=O)oc2cc1OCC(=O)c1ccc(Br)cc1
[1]
  inhibition: Active
Gallus gallus [2]
  inhibition: Active
MKN-45
  IC50: > 100 µM
HUVEC [3]
  inhibition of growth at 10 µM: 13.2%
A-431
  IC50: > 100 µM
HUVEC [4]
  inhibition of growth at 100 µM: 97.5%
PANC-1 [5]
  inhibition: Active
HUVEC [6]
  Activity: inactive
PBMC
  IC50: > 100 µM
PANC-1 [7]
  inhibition: Active
HCT-116
  IC50: > 100 µM
HuT78
  IC50: 93.7 µM
HL-60
  IC50: 90.4 µM
PANC-1 [8]
  IC50: 63.7 µM
[9]
  IC50: > 100 µM
HUVEC [10]
  Activity: inactive
HUVEC [11]
  inhibition: Active
A549
  IC50: > 100 µM
MDA-MB-231
  IC50: 47 µM
MDA-MB-435
  IC50: > 100 µM
HUVEC [12]
  Activity: inactive
HUVEC [13]
  inhibition: Active
[14]
  inhibition: Active
Gallus gallus [15]
  inhibition: Active
K562
  IC50: 70 µM
[16]
  inhibition: inactive
HUVEC [17]
  inhibition: Active
HUVEC [18]
  inhibition: Active
HUVEC [19]
  Activity: inactive
[20]
  inhibition: inactive
BXPC-3
  IC50: > 100 µM
HepG2
  IC50: 90.4 µM
HUVEC [21]
  IC50: 16.8 µM
